In ChEMBL document CHEMBL3774372, “Design, physico-chemical properties and biological evaluation of some new N-[(phenoxy)alkyl]- and N-{2-[2-(phenoxy)ethoxy]ethyl}aminoalkanols as anticonvulsant agents” (Bioorg Med Chem, 2016):
Activity calls are given as the source filed them.

Tests used:
Vibrio harveyi [1] = assay: Antimutagenic activity against Vibrio harveyi BB7XM assessed as inhibition of NQNO-induced mutagenicity after 48 hrs; format: functional
Procedure, shortened: (§1)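 V. harveyi cultures grown exponentially to A600 0.1 at 30 °C, exposed to test compound for 15 min, then to NQNO, and grown on to A600 0.3–0.4. 5 × 10⁶ cells plated on BOSS agar with neomycin (100, final). Neomycin-resistant colonies counted after 48 h at 30 °C. Result given as % inhibition of NQNO mutagenicity; three independent repeats.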

Mus musculus [2] = assay: Neurotoxicity in mouse at 10 mg/kg, ip after 4 hrs by rotarod test; format: toxicity, organism-based; settings: in vivo
Vibrio harveyi [3] = assay: Mutagenicity in Vibrio harveyi BB7X assessed as number of colonies after 48 hrs (reference value: 15 to 16 no_unit); format: ADME, organism-based; settings: in vivo
Procedure, shortened: (§2)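 Vibrio harveyi mutagenicity test: test compound was added to exponentially growing cultures (A600 = 0.1, 30 °C) and grown to OD600 0.3–0.4. Then 5 × 10^6 cells were plated on BOSS agar with neomycin (final 100 µg/mL) and incubated 48 h at 30 °C. Neomycin-resistant colonies were counted. Triplicate; controls were water, DMSO and NQNO 40 ng/mL.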

Mus musculus [4] = assay: Neurotoxicity in mouse at 300 mg/kg, ip after 0.5 hrs by rotarod test; format: toxicity, organism-based; settings: in vivo
Procedure, shortened: (§3)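 Mice were dosed ip with compound suspended in 0.5% methylcellulose. Rotarod: a 1 in. knurled rod turning at 6 rpm. Neurotoxicity was scored as failure to stay on the rod for at least 1 min in each of three trials. Results are given as the number of animals affected out of the number tested.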

Vibrio harveyi [5] = assay: Antimutagenic activity against Vibrio harveyi BB7 assessed as inhibition of NQNO-induced mutagenicity after 48 hrs; format: functional; procedure, shortened: as §1
Mus musculus [6] = assay: Neurotoxicity in mouse at 100 mg/kg, ip after 4 hrs by rotarod test; format: toxicity, organism-based; settings: in vivo; procedure, shortened: as §3
Vibrio harveyi [7] = assay: Antimutagenic activity against Vibrio harveyi BB7M assessed as inhibition of NQNO-induced mutagenicity after 48 hrs; format: functional; procedure, shortened: as §1
Mus musculus [8] = assay: Neurotoxicity in mouse at 10 mg/kg, ip after 0.5 hrs by rotarod test; format: toxicity, organism-based; settings: in vivo; procedure, shortened: as §3
Mus musculus [9] = assay: Anticonvulsant activity in mouse assessed as protection against maximal electric shock-induced seizures at 3 mg/kg, ip measured after 4 hrs; format: functional, organism-based
Procedure, shortened: (§4)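 Mice dosed ip with suspension in 0.5% methylcellulose; maximal electroshock applied at the listed time after dosing. Protection = abolition of hindlimb tonic extension component of seizure; reported as animals protected/animals tested.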

Mus musculus [10] = assay: Anticonvulsant activity in mouse assessed as protection against maximal electric shock-induced seizures at 3 mg/kg, ip measured after 0.5 hrs; format: functional, organism-based; procedure, shortened: as §4
Mus musculus [11] = assay: Neurotoxicity in mouse at 3 mg/kg, ip after 4 hrs by rotarod test; format: toxicity, organism-based; settings: in vivo
Mus musculus [12] = assay: Neurotoxicity in mouse at 30 mg/kg, ip after 4 hrs by rotarod test; format: toxicity, organism-based; settings: in vivo; procedure, shortened: as §3
Vibrio harveyi [13] = assay: Mutagenicity in Vibrio harveyi BB7 assessed as number of colonies after 48 hrs (reference value: 13 to 14 no_unit); format: ADME, organism-based; settings: in vivo; procedure, shortened: as §2
Mus musculus [14] = assay: Anticonvulsant activity in mouse assessed as protection against maximal electric shock-induced seizures at 10 mg/kg, ip measured after 4 hrs; format: functional, organism-based; procedure, shortened: as §4
Mus musculus [15] = assay: Anticonvulsant activity in mouse assessed as protection against subcutaneous pentylenetetrazol-induced seizures at 30 mg/kg, ip measured after 0.5 hrs; format: functional, organism-based
Procedure, shortened: (§5)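 Mice dosed ip as 0.5% methylcellulose suspension; pentylenetetrazole 85 mg/kg in 0.9% NaCl injected subcutaneously into posterior midline, animals watched at least 30 min. Protection = no threshold seizure (single clonic spasm episode lasting ≥5 s); scored protected/tested.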

Mus musculus [16] = assay: Anticonvulsant activity in mouse assessed as protection against maximal electric shock-induced seizures at 30 mg/kg, ip measured after 0.5 hrs; format: functional, organism-based; procedure, shortened: as §4
Mus musculus [17] = assay: Anticonvulsant activity in mouse assessed as protection against maximal electric shock-induced seizures at 30 mg/kg, ip measured after 4 hrs; format: functional, organism-based; procedure, shortened: as §4
Vibrio harveyi [18] = assay: Mutagenicity in Vibrio harveyi BB7XM assessed as number of colonies after 48 hrs (reference value: 14 no_unit); format: ADME, organism-based; settings: in vivo; procedure, shortened: as §2
Mus musculus [19] = assay: Anticonvulsant activity in mouse assessed as protection against maximal electric shock-induced seizures at 100 mg/kg, ip measured after 4 hrs; format: functional, organism-based; procedure, shortened: as §4
Vibrio harveyi [20] = assay: Antimutagenic activity against Vibrio harveyi BB7X assessed as inhibition of NQNO-induced mutagenicity after 48 hrs; format: functional; procedure, shortened: as §1
Vibrio harveyi [21] = assay: Mutagenicity in Vibrio harveyi BB7M assessed as number of colonies after 48 hrs (reference value: 13 to 14 no_unit); format: ADME, organism-based; settings: in vivo; procedure, shortened: as §2
Mus musculus [22] = assay: Anticonvulsant activity in mouse assessed as protection against subcutaneous pentylenetetrazol-induced seizures at 30 mg/kg, ip measured after 4 hrs; format: functional, organism-based; procedure, shortened: as §5
Mus musculus [23] = assay: Anticonvulsant activity in mouse assessed as protection against maximal electric shock-induced seizures at 10 mg/kg, ip measured after 0.5 hrs; format: functional, organism-based; procedure, shortened: as §4
Mus musculus [24] = assay: Neurotoxicity in mouse at 30 mg/kg, ip after 0.5 hrs by rotarod test; format: toxicity, organism-based; settings: in vivo; procedure, shortened: as §3
Mus musculus [25] = assay: Neurotoxicity in mouse at 3 mg/kg, ip after 0.5 hrs by rotarod test; format: toxicity, organism-based; settings: in vivo; procedure, shortened: as §3
Mus musculus [26] = assay: Anticonvulsant activity in ip dosed mouse assessed as protection against maximal electric shock-induced seizures measured after […]; format: functional
Mus musculus [27] = assay: Anticonvulsant activity in ip dosed mouse assessed as protection against maximal electric shock-induced seizures; format: functional, organism-based
Procedure, shortened: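 Compound suspended in 0.5% methylcellulose and given ip to mice; screening doses 30, 100 and 300 mg/kg, read at 0.25–4 h. Protection was defined as abolition of hindlimb tonic extension.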

[28] = Neurotoxicity in ip dosed mouse after […] by rotarod test; format: toxicity, organism-based; settings: in vivo
Mus musculus [29] = assay: Anticonvulsant activity in ip dosed mouse assessed as protection against subcutaneous pentylenetetrazol-induced seizures measured after […]; format: functional
[30] = Neurotoxicity in ip dosed mouse by rotarod test; format: toxicity, organism-based; settings: in vivo

## CC[C@H](CO)NCCOCCOc1c(C)cccc1C
Vibrio harveyi [1]
  inhibition (INH): 30%
Mus musculus [2]
  Activity: Non-toxic
Vibrio harveyi [3]
  Activity: 26
Mus musculus [4]
  Activity: Toxic
Vibrio harveyi [5]
  inhibition (INH): 81%
Mus musculus [6]
  Activity: Non-toxic
Vibrio harveyi [7]
  inhibition (INH): 55%
Mus musculus [8]
  Activity: Non-toxic
Mus musculus [9]
  Activity: inactive
Mus musculus [10]
  Activity: inactive
Mus musculus [11]
  Activity: Non-toxic
Mus musculus [12]
  Activity: Non-toxic
Vibrio harveyi [13]
  Activity: 20
Mus musculus [14]
  Activity: inactive
Mus musculus [15]
  Activity: inactive
Mus musculus [16]
  Activity: Active
Mus musculus [17]
  Activity: inactive
Vibrio harveyi [18]
  Activity: 27
Mus musculus [19]
  Activity: inactive
Vibrio harveyi [20]
  inhibition (INH): 56%
Vibrio harveyi [21]
  Activity: 20
Mus musculus [22]
  Activity: inactive
Mus musculus [23]
  Activity: inactive
Mus musculus [24]
  Activity: Non-toxic
Mus musculus [25]
  Activity: Non-toxic

## Cc1cccc(C)c1OCCN[C@H](C)CO
Mus musculus [26]
  ED50: 5.34 mg/kg
Mus musculus [27]
  EC50: 5.34 mg/kg
[28]
  TD50 at […]: 29.5 mg/kg
Mus musculus [29]
  ED50: > 50 mg/kg
[30]
  TD50: 29.5 mg/kg
